Measurements taken from ChEMBL document CHEMBL1156480, “Insensitivity to Abeta42-lowering nonsteroidal anti-inflammatory drugs and gamma-secretase inhibitors is common among aggressive presenilin-1 mutations” (J Biol Chem, 2007).

Legend:
CHO [1] = test: Reduction of human PS1 delta exon9 mutant-induced amyloid beta42 level in CHO cells overexpressing human APP751 at 0.5 nM after 24 hrs by liquid phase electrochemiluminescence assay relative to control; assay type: cell-based; parameters: scale not given: the % may be the effect or the level left
Mus musculus [2] = test: Reduction of amyloid beta40 level in Tg2576 mouse brain at 10 mg/kg, po after 3 hrs by ELISA; assay type: functional
Summary of the method: (§1)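 Mice given one oral 10 mg/kg dose in 0.5% tylose, or vehicle alone; the lines cover 5-month-old Tg2576 (Swedish APP) mice and 2-month-old APPPS1 (Swedish APP + human PS1-L166P, Thy-1 promoter) mice. Killed 3 h post-dose. Brain homogenized in Tris buffer with 0.2% Triton X-100 and spun 1 h at 200,000 x g. Soluble supernatant Abeta40 (6E10 capture) and Abeta42 measured by sandwich ELISA. n = 4–6, paired t-test.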

CHO [3] = test: Reduction of human PS1 delta exon9 mutant-induced amyloid beta40 level in CHO cells overexpressing human APP751 at 0.5 nM after 24 hrs by liquid phase electrochemiluminescence assay relative to control; assay type: cell-based; parameters: scale not given: the % may be the effect or the level left
[4] = test system: Presenilin-1 (Homo sapiens), P49768 [L166P]; test: Reduction of human PS1 L166P mutant-induced amyloid beta40 level in CHO cells overexpressing human APP751 at 0.2 nM after 24 hrs by liquid phase electrochemiluminescence assay relative to control; assay type: cell-based; parameters: scale not given: the % may be the effect or the level left
Summary of the method: (§2)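 APP751 CHO cells stably expressing PS1-ΔExon9, PS1-L166P or PS1-WT, cultured in parallel in serum-containing medium. Treated 24 h with increasing γ-secretase inhibitor concentrations or DMSO. Conditioned-media Abeta40/Abeta42 quantified by LPECL against synthetic peptide standards (16–2000 pg/ml). Duplicates normalized to DMSO. n = 3, one-way ANOVA with Dunnett's test versus PS1-WT.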

Mus musculus [5] = test: Reduction of amyloid beta-42 level in Tg2576 mouse brain at 10 mg/kg, po after 3 hrs by ELISA; assay type: functional; summary of the method: as §1
[6] = test system: Presenilin-1 (Homo sapiens), P49768 [L166P]; test: Reduction of human PS1 L166P mutant-induced amyloid beta42 level in CHO cells overexpressing human APP751 at 0.1 nM after 24 hrs by liquid phase electrochemiluminescence assay relative to control; assay type: cell-based; parameters: scale not given: the % may be the effect or the level left; summary of the method: as §2
[7] = Reduction of human PS1 delta exon9 mutant-induced amyloid beta-40 level in CHO cells overexpressing human APP751after 24 hrs by liquid phase electrochemiluminescence assay relative to control; assay type: cell-based
CHO [8] = test: Reduction of human PS1 delta exon9 mutant-induced amyloid beta42 level in CHO cells overexpressing human APP751 at 0.2 nM after 24 hrs by liquid phase electrochemiluminescence assay relative to control; assay type: cell-based; parameters: scale not given: the % may be the effect or the level left
Mus musculus [9] = test: Reduction of amyloid beta-40 level in Swedish APP and human PS1-L166P APPPS1 transgenic mouse brain at 10 mg/kg, po after 3 hrs by ELISA; assay type: functional; summary of the method: as §1
Mus musculus [10] = test: Reduction of amyloid beta-40 level in Swedish APP and human PS1-L166P APPPS1 transgenic mouse brain at 10 mg/kg, po after 3 hrs by ELISA relative to control; assay type: functional; parameters: scale not given: the % may be the effect or the level left; summary of the method: as §1
CHO [11] = test: Reduction of human PS1 delta exon9 mutant-induced amyloid beta-40 level in CHO cells overexpressing human APP751 at 0.2 nM after 24 hrs by liquid phase electrochemiluminescence assay relative to control; assay type: cell-based; parameters: scale not given: the % may be the effect or the level left; summary of the method: as §2
[12] = biological target: Presenilin-1 (Homo sapiens) (UniProt P49768); test: Reduction of human wild type PS1-induced amyloid beta-42 level in CHO cells overexpressing human APP751 at 0.5 nM after 24 hrs by liquid phase electrochemiluminescence assay relative to control; assay type: cell-based; parameters: scale not given: the % may be the effect or the level left
Mus musculus [13] = test: Reduction of amyloid beta-42 level in Swedish APP and human PS1-L166P APPPS1 transgenic mouse brain at 10 mg/kg, po after 3 hrs by ELISA; assay type: functional; summary of the method: as §1
[14] = test system: Presenilin-1 (Homo sapiens), P49768 [L166P]; test: Reduction of human PS1 L166P mutant-induced amyloid beta40 level in CHO cells overexpressing human APP751 at 0.5 nM after 24 hrs by liquid phase electrochemiluminescence assay relative to control; assay type: cell-based; parameters: scale not given: the % may be the effect or the level left; summary of the method: as §2
[15] = biological target: Presenilin-1 (Homo sapiens) (UniProt P49768); test: Reduction of human wild type PS1-induced amyloid beta42 level in CHO cells overexpressing human APP751 at 0.1 nM after 24 hrs by liquid phase electrochemiluminescence assay relative to control; assay type: cell-based; parameters: scale not given: the % may be the effect or the level left
[16] = test system: Presenilin-1 (Homo sapiens), P49768 [L166P]; test: Reduction of human PS1 L166P mutant-induced amyloid beta42 level in CHO cells overexpressing human APP751 at 0.5 nM after 24 hrs by liquid phase electrochemiluminescence assay relative to control; assay type: cell-based; parameters: scale not given: the % may be the effect or the level left; summary of the method: as §2
[17] = test system: Presenilin-1 (Homo sapiens), P49768 [L166P]; test: Reduction of human PS1 L166P mutant-induced amyloid beta-40 level in CHO cells overexpressing human APP751 at 0.1 nM after 24 hrs by liquid phase electrochemiluminescence assay relative to control; assay type: cell-based; parameters: scale not given: the % may be the effect or the level left; summary of the method: as §2
Mus musculus [18] = test: Reduction of amyloid beta-40 level in Tg2576 mouse brain at 10 mg/kg, po after 3 hrs by ELISA relative to control; assay type: functional; parameters: scale not given: the % may be the effect or the level left; summary of the method: as §1
[19] = biological target: Presenilin-1 (Homo sapiens) (UniProt P49768); test: Reduction of human wild type PS1-induced amyloid beta42 level in CHO cells overexpressing human APP751 at 0.2 nM after 24 hrs by liquid phase electrochemiluminescence assay relative to control; assay type: cell-based; parameters: scale not given: the % may be the effect or the level left
CHO [20] = test: Reduction of human PS1 delta exon9 mutant-induced amyloid beta42 level in CHO cells overexpressing human APP751 at 0.1 nM after 24 hrs by liquid phase electrochemiluminescence assay relative to control; assay type: cell-based; parameters: scale not given: the % may be the effect or the level left
[21] = biological target: Presenilin-1 (Homo sapiens) (UniProt P49768); test: Reduction of human wild type PS1-induced amyloid beta40 level in CHO cells overexpressing human APP751 at 0.5 nM after 24 hrs by liquid phase electrochemiluminescence assay relative to control; assay type: cell-based; parameters: scale not given: the % may be the effect or the level left
[22] = biological target: Presenilin-1 (Homo sapiens) (UniProt P49768); test: Reduction of human wild type PS1-induced amyloid beta-40 level in CHO cells overexpressing human APP751 at 0.1 nM after 24 hrs by liquid phase electrochemiluminescence assay relative to control; assay type: cell-based; parameters: scale not given: the % may be the effect or the level left
Mus musculus [23] = test: Reduction of amyloid beta42 level in Swedish APP and human PS1-L166P APPPS1 transgenic mouse brain at 10 mg/kg, po after 3 hrs by ELISA relative to control; assay type: functional; parameters: scale not given: the % may be the effect or the level left; summary of the method: as §1
[24] = Reduction of human PS1 delta exon9 mutant-induced amyloid beta-42 level in CHO cells overexpressing human APP751after 24 hrs by liquid phase electrochemiluminescence assay relative to control; assay type: cell-based
CHO [25] = test: Reduction of human PS1 delta exon9 mutant-induced amyloid beta-40 level in CHO cells overexpressing human APP751 at 0.1 nM after 24 hrs by liquid phase electrochemiluminescence assay relative to control; assay type: cell-based; parameters: scale not given: the % may be the effect or the level left; summary of the method: as §2
[26] = biological target: Presenilin-1 (Homo sapiens) (UniProt P49768); test: Reduction of human wild type PS1-induced amyloid beta-40 level in CHO cells overexpressing human APP751 at 0.2 nM after 24 hrs by liquid phase electrochemiluminescence assay relative to control; assay type: cell-based; parameters: scale not given: the % may be the effect or the level left
[27] = test system: Presenilin-1 (Homo sapiens), P49768 [L166P]; test: Reduction of human PS1 L166P mutant-induced amyloid beta42 level in CHO cells overexpressing human APP751 at 0.2 nM after 24 hrs by liquid phase electrochemiluminescence assay relative to control; assay type: cell-based; parameters: scale not given: the % may be the effect or the level left; summary of the method: as §2
Mus musculus [28] = test: Reduction of amyloid beta-42 level in Tg2576 mouse brain at 10 mg/kg, po after 3 hrs by ELISA relative to control; assay type: functional; parameters: scale not given: the % may be the effect or the level left; summary of the method: as §1

Activity [4]: 36.2% | Activity [6]: 85.2% | EC50 [7]: 0.358 nM | Activity [12]: 4.75% | Activity [14]: 11.7% | Activity [15]: 71% | Activity [16]: 28.7% | Activity [17]: 66.6% | Activity [19]: 18.8% | Activity [21]: 5.6% | Activity [22]: 64.2% | EC50 [24]: 0.352 nM | Activity [26]: 15.8% | Activity [27]: 57.7%
Structure (SMILES): C[C@H](NC(=O)[C@@H](O)c1cc(F)cc(F)c1)C(=O)N[C@@H]1C(=O)N(C)c2ccccc2-c2ccccc21
Activity (CHO [1]): 26.5% | Activity (Mus musculus [2]): 1.23 pmol/g | Activity (CHO [3]): 26.7% | Activity (Mus musculus [5]): 0.21 pmol/g | Activity (CHO [8]): 72% | Activity (Mus musculus [9]): 0.42 pmol/g | Activity (Mus musculus [10]): 81.2% | Activity (CHO [11]): 72.9% | Activity (Mus musculus [13]): 2.9 pmol/g | Activity (Mus musculus [18]): 85% | Activity (CHO [20]): 94.4% | Activity (Mus musculus [23]): 17.1% | Activity (CHO [25]): 92.6% | Activity (Mus musculus [28]): 89%
